Measured values published in PMC6972567 (Journal of Clinical Pharmacology, 2019).

Columns and labels:
[1] = Plasma pharmacokinetics of the CYP probe substrates and metabolites; type: in vivo, human; settings: for t1/2 / half-life: harmonic mean ± pseudo-SD; for AUC(0-inf): AUCinf; for AUC(0-t): AUCt
CYP2C19 = type: in vivo, human; settings: probe with upadacitinib 30 mg once daily relative to probe alone, all subjects
CYP1A2 = biological target: T1, CYP1A2 (Homo sapiens, UniProt P05177); type: in vivo; settings: probe with upadacitinib 30 mg once daily relative to probe alone, all subjects
T1 sequence (P05177 1-516): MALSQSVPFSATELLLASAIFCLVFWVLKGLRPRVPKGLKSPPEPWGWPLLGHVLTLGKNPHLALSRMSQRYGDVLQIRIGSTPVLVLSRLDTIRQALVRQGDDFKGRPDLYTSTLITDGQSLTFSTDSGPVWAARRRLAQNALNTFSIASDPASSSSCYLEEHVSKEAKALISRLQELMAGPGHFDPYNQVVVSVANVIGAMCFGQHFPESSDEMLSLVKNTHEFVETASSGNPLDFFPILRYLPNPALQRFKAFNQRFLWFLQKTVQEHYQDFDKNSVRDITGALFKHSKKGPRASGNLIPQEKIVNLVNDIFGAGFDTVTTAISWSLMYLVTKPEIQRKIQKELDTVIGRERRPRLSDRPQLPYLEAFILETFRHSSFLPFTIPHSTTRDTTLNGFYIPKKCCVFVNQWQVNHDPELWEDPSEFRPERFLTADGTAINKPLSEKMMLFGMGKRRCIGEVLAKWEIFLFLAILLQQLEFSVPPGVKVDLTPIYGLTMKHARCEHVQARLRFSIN
Method in brief: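 Twenty subjects received single oral doses on two occasions: a caffeine 200 mg tablet with the other cocktail probes, after a 10-hour minimum fast and 4 hours before lunch. This was given first alone, then after a 5-day washout on day 12 of test compound 30 mg once daily (days 1‐15). Heparinised plasma was sampled predose through 24 h and at 36 h, with validated assay.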

CYP2D6 = type: in vivo, human; settings: probe with upadacitinib 30 mg once daily relative to probe alone, all subjects
[2] = cited from earlier work
CYP3A [3] = type: in vivo, human
CYP3A [4] = settings: cited from earlier work
[5] = Safety assessments in the cocktail study; type: in vivo, human
[6] = Period 1, CYP probes alone, median (range)
[7] = Period 1, CYP probes alone, n = 20, mean ± SD
[8] = Period 2, CYP probes + upadacitinib 30 mg once daily
[9] = Period 2, CYP probes + upadacitinib 30 mg once daily, median (range)
[10] = Period 2, CYP probes + upadacitinib 30 mg once daily, n = 20, mean ± SD
[11] = human, plasma, oral, t1/2, Period 2, CYP probes + upadacitinib 30 mg once daily
[12] = human, plasma, oral, Period 1, CYP probes alone, n = 20, mean ± SD
[13] = human, plasma, oral, Period 2, CYP probes + upadacitinib 30 mg once daily, n = 20, mean ± SD
[14] = multiple doses of upadacitinib 30 mg once daily
[15] = probe with upadacitinib 30 mg once daily relative to probe alone, all subjects

Structure (SMILES)	t1/2 ([1]; Period 1, CYP probes alone) [h]	Tmax [1, 6]	t1/2 [1, 8] [h]	Tmax [1, 9]	CL/F [1, 7] [L/h]	CL/F [1, 10] [L/h]	Tmax ([1]; human, plasma, oral) [h]	Cmax ([1]; human, plasma, po) [ng/mL]	AUC(0-inf) [1, 13] [ng·h/mL]	AUC(0-t) [1, 12] [ng·h/mL]	AUC(0-t) [1, 13] [ng·h/mL]	further results
COc1ccc2nc([S+]([O-])Cc3ncc(CO)c(OC)c3C)[nH]c2c1 (centres unmarked) [5‐Hydroxy omeprazole, 5‐hydroxy‐omeprazole]	1.36 ± 0.293	3.0 (2.0‐6.0) h	1.37 ± 0.319	3.0 (2.0‐6.0) h								AUCinf [1, 7]: 1290 ± 364 ng·h/mL; AUCt [1, 7]: 1270 ± 359 ng·h/mL; Cmax ([1]; Period 1, CYP probes alone, single oral dose, plasma, healthy subjects n = 20, mean ± SD): 435 ± 155 ng/mL; AUCinf [1, 10]: 1180 ± 302 ng·h/mL; AUCt [1, 10]: 1160 ± 292 ng·h/mL; Cmax ([1]; Period 2, CYP probes + upadacitinib 30 mg once daily, plasma, n = 20, mean ± SD): 389 ± 116 ng/mL; AUCinf Central Value Ratio (90%CI) (CYP2C19): 0.92 (0.86‐0.99); AUCt Central Value Ratio (90%CI) (CYP2C19): 0.92 (0.85‐0.99)
CC(=O)C[C@@H](c1ccccc1)c1c(O)c2ccccc2oc1=O [S‐warfarin]		2.0 (0.5‐4.0) h		2.0 (0.5‐3.0) h								concentrations at the start of period 2 ([1]; carryover after 5-day washout): < 5 % of S‐warfarin Cmax
Cn1c(=O)c2c(ncn2C)n(C)c1=O [Caffeine, caffeine]				2.0 (1.0‐4.0) h	6.53 ± 2.99	5.31 ± 2.26	2	4190 ± 826				half-life ([1]; human, plasma, oral, t1/2, Period 1, CYP probes alone): 4.52 ± 1.5 h; half-life [1, 11]: 5.28 ± 1.5 h; AUCinf Central Value Ratio (90%CI) (CYP1A2): 1.22 (1.15‐1.29); AUCt Central Value Ratio (90%CI) (CYP1A2): 1.21 (1.15‐1.28); Cmax Central Value Ratio (90%CI) (CYP1A2): 1.13 (1.05‐1.22)
COc1ccc2c(c1)[C@]13CCCC[C@@H]1[C@H](C2)N(C)CC3 [Dextromethorphan, dextromethorphan]	6.82 ± 4.68		7.26 ± 5.08	3.5 (2.0‐6.0) h	4120 ± 5580	3390 ± 4560	3.5	7.77 ± 10.1	328 ± 552	250 ± 397	225 ± 347	AUCinf Central Value Ratio (90%CI) (CYP2D6): 1.07 (0.95‐1.22); AUCt Central Value Ratio (90%CI) (CYP2D6): 1.10 (0.97‐1.25); Cmax Central Value Ratio (90%CI) (CYP2D6): 1.09 (0.98‐1.21); AUC(0-inf) [1, 12]: 403 ± 706 ng·h/mL
COc1ccc2[nH]c([S+]([O-])Cc3ncc(C)c(OC)c3C)nc2c1 (centres unmarked) [Omeprazole, omeprazole]				3.0 (2.0‐6.0) h	26.5 ± 20.5	34.9 ± 24.7	3		2080 ± 1860	2520 ± 2750	2000 ± 1820	AUC(0-inf) [1, 12]: 2890 ± 2870 ng·h/mL; half-life [1, 11]: 1.14 ± 0.386 h; AUCinf Central Value Ratio (90%CI) (CYP2C19): 0.82 (0.72‐0.94); AUCt Central Value Ratio (90%CI) (CYP2C19): 0.87 (0.77‐0.99); Cmax Central Value Ratio (90%CI) (CYP2C19): 0.87 (0.72‐1.05)
CC[C@@H]1CN(C(=O)NCC(F)(F)F)C[C@@H]1c1cnc2cnc3[nH]ccc3n12 [Upadacitinib]												administered dose recovered as unchanged upadacitinib in feces and urine [2]: more than 60%; metabolizing enzymes [2]: metabolized by cytochrome P450 (CYP) 3A and, to a lesser extent, by CYP2D6; accumulation in plasma ([2]; multiple once-daily dosing of the extended-release formulation): no accumulation; effect of upadacitinib on CYP3A activity / probe exposure in vivo (in words) (CYP3A [3]; upadacitinib 30 mg once daily, midazolam probe): limited effect; sensitivity as CYP3A substrate (CYP3A [4]; concluded from ketoconazole and rifampin interaction): not a sensitive substrate for CYP3A; increase in upadacitinib AUC (CYP3A [4]; with ketoconazole, a strong CYP3A inhibitor): 75%; tolerability ([5]; CYP probe substrates alone or after multiple doses of upadacitinib 30 mg once daily, healthy subjects): well tolerated; adverse event assessed as possibly related to upadacitinib ([5]; one subject): mild oropharyngeal pain
Cc1ncc2n1-c1ccc(Cl)cc1C(c1ccccc1F)=NC2 [Midazolam, midazolam]	4.65 ± 2.51	0.5 (0.5‐1.0) h	4.08 ± 2.33		68.1 ± 29.2	90.2 ± 32.7		32.6 ± 14.1	64.6 ± 30.9	87.5 ± 44.5	63.2 ± 29.6	decrease in AUCinf (CYP3A [3]; [14]): 26%; decrease in Cmax (CYP3A [3]; [14]): 26%; AUCinf Central Value Ratio (90%CI) (CYP3A [3]; [15]): 0.74 (0.68‐0.80); AUCt Central Value Ratio (90%CI) (CYP3A [3]; [15]): 0.74 (0.68‐0.80); Cmax Central Value Ratio (90%CI) (CYP3A [3]; [15]): 0.74 (0.68‐0.80); decrease in exposure (CYP3A [3]; upadacitinib 30 mg once daily): 26%
